Screening results: PubChem, several laboratories
DDE Tn6 FP inh: inhibitors of Tn6 peptide binding to fibrin DD(E), primary screen, biochemical, fluorescence polarization, human fibrin, Tn6 probe | Fibrinogen beta chain (Homo sapiens), P02675 | Fibrin DD(E) TRITC-Tn6 fluorescence polarization displacement | inhibition, % at 8.3 µM | 370,000 compounds, 0.21% hits | AID 720509, 2013;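 active = inhibition above a per-campaign cutoff: mean of compounds within control limits plus 3 SD, cut at about 15% in these data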;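 also: 0% = median of all compound wells on the plate and 100% = blocking peptide control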
Target sequence (P02675 whole entry, looked up): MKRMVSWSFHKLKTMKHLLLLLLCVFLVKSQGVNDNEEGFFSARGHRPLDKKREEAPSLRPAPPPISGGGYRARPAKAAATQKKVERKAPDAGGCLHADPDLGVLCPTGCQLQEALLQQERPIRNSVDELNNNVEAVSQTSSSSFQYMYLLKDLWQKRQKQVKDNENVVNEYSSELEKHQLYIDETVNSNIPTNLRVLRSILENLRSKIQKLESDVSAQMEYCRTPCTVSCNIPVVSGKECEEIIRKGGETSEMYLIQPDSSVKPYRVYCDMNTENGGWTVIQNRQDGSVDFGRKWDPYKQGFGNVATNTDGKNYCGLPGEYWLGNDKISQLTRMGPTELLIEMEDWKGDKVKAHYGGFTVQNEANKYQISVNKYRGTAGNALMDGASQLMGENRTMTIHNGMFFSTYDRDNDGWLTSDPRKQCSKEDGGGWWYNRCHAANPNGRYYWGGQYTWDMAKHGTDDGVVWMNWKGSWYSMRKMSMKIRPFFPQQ
SKN-1 inh: suppressors of acrylamide-induced Pgst-4::GFP reporter in worms, primary screen, SKN-1 inhibitor project, whole organism, uHTS, GFP/RFP fluorescence ratio, strain VP596; C. elegans VP596 Pgst-4::GFP/RFP ratio, 24 h; inhibition, % at 21.8 µM; 360,000 compounds, 0.49% hits; AID 624304, 2012;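 active = interference check ratio from 0.5 to 1.5 plus GFP to RFP signal ratio inhibition reaching or exceeding a fixed threshold, cut at about 30% in these data, passing the limit was not always enough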
Tn7 DDE FP: inhibitors of Tn7 peptide binding to fibrin DD(E), primary screen, biochemical, fluorescence polarization, human fibrin, Tn7 probe; Fibrinogen beta chain (Homo sapiens), P02675; FP displacement of FITC-Tn7 peptide from fibrin DD(E); 0% = median of compound wells per plate; inhibition, % at 8.3 µM; 370,000 compounds, 0.13% hits;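 active = inhibition above the mean of compounds falling within the control limits plus 3 SD of them, cut at about 14% in these data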;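 also: 0% = plate median of compound wells and 100% = 10 µM Aha-Tn7 peptide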
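Assay system: human fibrin DD(E) protein / Input: 2 µM fibrin DD(E) / Benchmarks: high control of 10 µM Aha-Tn7 peptide / Measured by: fluorescence polarization of the labelled Tn7 tracer / Medium: Tris buffer with calcium and detergent, pH 7.8 / Timing: 10 min compound pre-incubation, 3 h probe incubation at room temperature / Repeats: one replicate per compound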
Neddylation inh: inhibitors of cullin neddylation, primary screen, biochemical, TR-FRET, uHTS, NAE and Ubc12; calls only at 25 µM; 360,000 compounds, 0.58% hits; in the data active = inhibition above about 36%
MT1-MMP act inh: blockers of MT1-MMP proenzyme processing, primary screen, HT1080 RFP-PRO-GFP cells, GFP/RFP fluorescence; 360,000 compounds, 0.061% hits; Matrix metalloproteinase-14 (Homo sapiens), P50281; AID 651647, 2012; GFP/RFP ratio fluorescence, overnight; percent of plate control window, DMSO zero; GFP/RFP ratio change, % at 20 µM;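 active = GFP/RFP ratio change of at least 30% with cell ATP level not reduced by more than half and red fluorescence within 50% of control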
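Read-out: GFP/RFP fluorescence ratio; Test system: RFP-PRO-GFP reporter HT1080 cells; Compound dosing: single-point 20 µM compound, 1% DMSO; Times: overnight compound exposure at 37 °C.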
KLK7 zymogen act: proKLK7 zymogen activators, primary screen, biochemical, fluorescence intensity; 370,000 compounds, 0.9% hits; purified proKLK7, EDANS-DABCYL substrate fluorescence; 100% is mature enzyme control, 0% vehicle; activation, % at 7 µM; AID 652039, 2013;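 active = activation above the mean of all tested compounds plus 3 SD, computed per campaign excluding outliers beyond control limits, cut at about 13% in these data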
Neddyl inh conf: blockade of NEDD8 conjugation to cullin – biochemical, TR-FRET, single concentration, confirmation; 1,800 compounds, 13% hits; calls only at 25 µM; shares compounds with Neddylation inh; TR-FRET cullin neddylation biochemical assay; AID 652217, 2013; in the data active = inhibition above about 40%;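 also: neddylation substrate is the cullin 1 ring ligase complex with SKP2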
Starred values were filed as active, the others as inactive; i = inactive; / = no result given; + = active, no number. Shown are actives, neighbours in structure and some others; about 2.2% of the full set was active somewhere.

SMILES	DDE Tn6 FP inh	SKN-1 inh	Tn7 DDE FP	Neddylation inh	MT1-MMP act inh	KLK7 zymogen act	Neddyl inh conf
O/N=C/c1ccc(-c2ccccc2OC(F)(F)F)o1	3	5	-2	i	6	0	/
CCCCN(C)C(=O)c1cc2cc3ccc(OC)cc3nc2o1	5	-11	3	+	5	12	+
CCC(OC(=O)CN1C(=O)c2ccccc2C1=O)C(=O)NC1CCCC1 (stereo unspecified)	0	-2	2	i	-1	0	/
COc1ccc(CC(=O)Nc2cccc(-c3nnc(-c4ccccc4)o3)c2)cc1OC	8	10	4	i	-8	0	/
CCOc1ccc(C(C)=O)cc1CN1C(=O)NC2(CCCCC2C)C1=O (stereo unspecified)	1	-13	8	i	4	0	/
O=C(CSCc1ccc(Cl)cc1)NCC1CCCO1 (stereo unspecified)	-8	-12	-1	i	4	-1	/
CN(C)c1ccc(C(=O)/C=C/c2ccco2)cc1	5	24	3	i	0	1	/
Cc1ccc2cc3cc(C(=O)NCc4ccco4)oc3nc2c1	3	-7	0	+	4	5	i
O=C(CSc1ncnc2sc3c(c12)CCCC3)Nc1ccc(Oc2ccccc2)cc1	6	/	-6	/	/	0	/
CCOC(=O)c1c(CN(CC)CC)oc2ccc(OC)cc12	2	-16	2	+	-5	3	i
O=C(C[n+]1ccc(Cc2ccccc2)cc1)Nc1ccc([N+](=O)[O-])cc1Cl	1	-2	4	i	1	0	/
CN(C(=O)c1ccc(NC(=O)Cc2ccc(NC(=O)C3CCN(C(=O)C4CC4)CC3)cc2)cc1)C1CC1	-3	4	-9	i	1	1	/
COc1ccc(/C=N/NC(=O)c2c(C)n(C)c3ccc(OC)cc23)c(OC)c1	2	-5	2	i	5	0	/
O=C(CSc1nnc2ccc(-c3ccccc3)nn12)NCC1CCCO1 (stereo unspecified)	4	5	1	+	-3	4	+
COc1ccc(/C=C/C(=O)NC(=S)NNC(=O)c2cnccn2)cc1	8	-4	2	+	13	0	/
O=C(NC(=S)NC1CCSC1=O)c1ccccc1 (stereo unspecified)	-3	8	2	i	-8	-1	/
C=CCNc1ncnc2c1cnn2-c1ccc(OC)cc1	-8	-7	-3	+	8	-1	i
CCC(CC)CN1CCC(CN2CCNC(=O)C2=O)CC1	4	8	-1	i	3	1	/
COc1cc2c(cc1OC)/C(=C/C(=O)c1ccc(C)cc1)NCC2	-5	-2	-2	+	4	2	i
COc1cc2c(cc1OC)C(COc1ccc(C(C)C)cc1)NCC2 (stereo unspecified)	3	8	6	+	-4	1	i
O=C(NNC(=O)c1ccc2ccccc2c1O)NC1CCCCC1	1	-3	-5	+	4	-3	i
CC1(C)Cc2nc3oc4c(=S)nc[nH]c4c3cc2CO1	-6	27	9	i	1	0	/
CC1CCCCC1NC(=O)COC(=O)/C=C/c1ccc2c(c1)OCO2 (stereo unspecified)	3	3	-2	+	5	0	i
Cc1ccc(S(=O)(=O)[N-]c2nc3ccccc3nc2-n2cc[n+](CCC(C)C)c2)cc1	3	7	3	+	-3	-1	i
N#Cc1cc(O)c(-n2nnc3ccccc32)cc1C#N	3	-11	-6	+	0	2	i
SMILES	DDE Tn6 FP inh	SKN-1 inh	Tn7 DDE FP	Neddylation inh	MT1-MMP act inh	KLK7 zymogen act	Neddyl inh conf
COc1ccc2oc(C(=O)NC(C)(C)C)c(C)c2c1	0	18	-9	+	-4	1	i
CCN1CCN(C(=O)c2ccc3nc(-c4ccccc4)c(-c4ccccc4)nc3c2)CC1	2	-4	-3	+	-2	2	+
O=c1c2ccccc2oc2ccc(NCCCN3CCOCC3)cc12	-3	6	-8	i	-16	0	/
COc1ccc(C(=O)NCCNc2nc3c(C)cccc3cc2C#N)cc1OC	-2	-14	-3	+	3	-1	/
S=c1[nH]c2cnc(Cl)nc2[nH]1	0	2	4	i	5	0	/
CC(=O)c1c(C)[nH]c(C(=O)OCC(=O)N2CCN(S(=O)(=O)c3ccc(C)cc3)CC2)c1C	4	-2	-1	i	-1	0	/
CS(=O)(=O)N(CC(=O)N/N=C/c1cccc2c1OCCO2)c1ccccc1Br	-2	31	5	+	-2	-3	+
COc1ccc(-c2cn3cccnc3n2)cc1NC(=O)c1cccs1	0	8	7	+	3	4	+
O=C(N/N=C/c1ccc(N2CCOCC2)cc1)C1CC1	-2	2	4	+	2	2	i
CCc1ccc(-c2cc(C(=O)Nc3c(C)n(C)n(-c4ccccc4)c3=O)c3ccccc3n2)s1	/	-4	/	+	3	/	i
COc1ccc(/C=N/NC(=O)c2cc3cc(OC)c(OC)cc3[nH]2)cc1	-3	-3	-3	+	6	8	i
CC(=O)N1c2c(cc(Br)cc2S(=O)(=O)NCC2COc3ccccc3O2)CC1C (stereo unspecified)	-4	11	-1	i	3	0	/
Cc1cc(-c2ccccc2)nc(N(C)N)c1S(C)(=O)=O	10	6	-6	+	-1	3	i
COc1ccccc1-c1ccc2nnc(SC)n2n1	5	-5	0	+	5	3	i
CCCn1c(C)cc(/C=C(\C#N)C(=O)OCC(=O)Nc2cccc(S(N)(=O)=O)c2)c1C	-7	-14	-5	+	8	-44	i
